M5 antag: blocks acetylcholine activation of human M5 receptor. CHO-hM5 cells, Fluo-8 calcium fluorescence, ACh EC80. inhibition, % at 3 µM. 360,000 compounds, 0.59% hits;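 active = inhibition above a per-plate cutoff, the mean of that plate's test compounds plus 3 SD, cut at about 27% in these data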
M1 PAM: human CHRM1 positive allosteric modulation. P11229. CHO-K1 hM1, Fluo-8 calcium fluorescence, ACh EC20; 0% = ACh EC20, 100% = maximal ACh. activation, % at 3 µM. 360,000 compounds, 0.088% hits; in the data active = activation above about 19%, passing the limit was not always enough
Target sequence (P11229 whole entry, looked up): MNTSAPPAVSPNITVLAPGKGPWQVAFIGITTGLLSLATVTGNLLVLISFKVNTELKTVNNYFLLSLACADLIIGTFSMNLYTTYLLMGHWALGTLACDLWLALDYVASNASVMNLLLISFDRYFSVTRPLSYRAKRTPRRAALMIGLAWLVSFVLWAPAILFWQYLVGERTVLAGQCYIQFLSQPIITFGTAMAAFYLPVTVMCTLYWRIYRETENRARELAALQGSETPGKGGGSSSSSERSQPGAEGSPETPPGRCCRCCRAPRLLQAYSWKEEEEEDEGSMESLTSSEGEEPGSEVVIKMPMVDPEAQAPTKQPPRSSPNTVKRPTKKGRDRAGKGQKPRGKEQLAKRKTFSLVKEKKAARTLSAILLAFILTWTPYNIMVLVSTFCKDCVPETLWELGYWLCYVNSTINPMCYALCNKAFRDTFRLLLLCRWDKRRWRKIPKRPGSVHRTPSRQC
CHRM1 agonist: human M1 muscarinic receptor agonism | P11229 | CHO-K1 hM1, Fluo-8 calcium fluorescence, agonist mode; 0% DMSO, 100% acetylcholine EC100 | activation, % at 3 µM | 360,000 compounds, 0.33% hits | AID 588814;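 active = activation above the run's mean compound activation plus 3 SD, cut at about 16% in these data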;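 note: peak over basal fluorescence ratio within a 140 s kinetic read after compound addition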
CHRM5 PAM: CHRM5 positive allosteric modulation; P08912; CHO-K1 hM5, Fluo-8 calcium, ACh EC20 PAM; 0% = ACh EC20, 100% = ACh EC100; activation, % at 3 µM; 360,000 compounds, 0.3% hits; AID 624038;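 active = activation above the run cutoff, the mean activation of all test compounds plus 3 SD, cut at about 18% in these data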
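Assay system: CHO-K1 hM5 cells / Incubation: Fluo-8 loading 80 min at 37 °C plus 30 min room temperature / Technique: Fluo-8 calcium dye fluorescence, kinetic read / Repeats: single replicate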
M5 ag: agonists of human muscarinic M5 receptor (CHRM5) | 360,000 compounds, 0.19% hits | P08912 | activation, % at 3 µM | CHO-K1 hM5 cells, Fluo-8 calcium fluorescence; 0% DMSO wells, 100% maximal acetylcholine response;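 active = activation above the run's mean over test compounds plus 3 SD, cut at about 23% in these data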;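 note: signal is peak over basal fluorescence ratio across the kinetic read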
M1 antag: antagonists of human M1 muscarinic receptor; CHO-K1 hM1, Fluo-8 calcium fluorescence, ACh EC80 antagonist; 360,000 compounds, 1.3% hits; AID 588852; inhibition, % at 3 µM; P11229;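 active = percent inhibition above its own plate's cutoff, namely the mean of that plate's compound wells plus 3 SD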;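 note: peak over basal fluorescence ratio during 140 s after agonist addition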
Of the large screens only hits and unclear results are named; the others gave an inactive call. Hits are enriched below; roughly 2% of the tested compounds scored in any of these assays.

CC(O)(c1ccncc1)c1nc(-c2cccc(C(F)(F)F)c2)cs1 (centres undefined)	M1 antag 30
Cc1cccc2cc(-c3ccccc3)c(-c3ccccc3)c[n+]12	M1 antag 52.4
COc1ccc(OC)c(CNS(=O)(=O)c2cc(-c3cc(C)no3)ccc2OC)c1	none
O=c1c2ccccc2nnn1CSc1nnc(COc2ccc(Cl)cc2)n1Cc1ccco1	none
Cc1ccc(-c2cc(C(=O)N3CCN(c4ncccn4)CC3)c3ccccc3n2)cc1	M1 antag 31
Cc1noc(C)c1S(=O)(=O)N(C)C[C@H]1OCc2cnnn2CCCC(=O)N([C@H](C)CO)C[C@H]1C	none
CCOC(=O)CSc1nnc(CNC(=O)c2ccc([N+](=O)[O-])cc2)n1C	CHRM5 PAM 22
COc1cccc(-c2c(C(=O)N/N=C(\C)c3cccs3)nnn2-c2nonc2N)c1	CHRM1 agonist 34
COc1ccc(Cn2cc(CN3CC(N4CCN(C)CC4)CS3(=O)=O)nn2)cc1 (centres undefined)	none (no result: M1 PAM, CHRM1 agonist, M1 antag)
O=C(OCCO)c1c(C2=CCCCC2)oc2c1C(OCCO)CCC2 (centres undefined)	none (no result: M1 PAM, CHRM1 agonist, M1 antag)
Cc1ccnc2nc(C(=O)OCCOc3ccccc3)nn12	none
CC(C)C[C@H]1CNC(=S)N1CC1CCN(CCCC2CCCC2)CC1	M1 antag 75.4
CCCOc1ccc(C(CC(=O)O)NC(=O)C(c2ccccc2)c2ccccc2)cc1 (centres undefined)	none
COc1ccccc1OCCCCN1CCN(c2ccccc2OC)CC1	none
Cc1cccc(C(C)(C)C)c1OCCCCN1CCCC1	CHRM1 agonist 16
CCOCCN1CCN(C2c3ccccc3CSc3ccccc32)CC1 (centres undefined)	M5 antag 100.3, M1 antag 100.2
OC1c2cc(Br)ccc2N=C2CCCCCN21 (centres undefined)	M1 antag 78.5
COc1cc(OC)cc(C(=O)N2CCC(n3c(C)nc4cc(F)ccc43)CC2)c1	CHRM5 PAM 34
CN1CCN(C2=Cc3ccccc3Sc3cc(F)ccc32)CC1	M5 antag 28, M1 antag 80
COc1ccc(NC(=O)c2cc(-c3cc(F)ccc3OCC3CCCO3)n[nH]2)c(C)c1 (centres undefined)	none
Cc1ccccc1Cn1c(C)nc2ccccc21	M1 antag 39.1
CN(CC(=O)NCC1CCCO1)S(=O)(=O)c1ccc2ccccc2c1 (centres undefined)	none
Cc1sc2nc(CN(Cc3cccs3)C(=O)NC3CCCCC3)[nH]c(=O)c2c1C	CHRM5 PAM 29
Cc1nnc(N2CCCC(C(=O)NCc3cccc(F)c3)C2)c2nn(-c3ccccc3)c(C)c12 (centres undefined)	none
Cc1ccc(C)c(Cn2nnc(C(=O)Nc3ccc4c(c3)OCCO4)c2N)c1	CHRM1 agonist 28, M5 ag 36
CCOc1cc(C2NC(=O)NC(C)=C2C(=O)OCC2CCCCC2)ccc1O (centres undefined)	M5 antag 29
C=C(C)C(=O)N1CCN(C(=O)C(=C)C)c2ccccc21	none
O=C(NCc1ccccc1)C(CCc1ccccc1)n1c(=O)c(-c2ccccc2)nc2ccccc21 (centres undefined)	CHRM5 PAM 20 (no result: M1 PAM, CHRM1 agonist, M1 antag)
Cc1ccc(NC(=O)CCC(=O)NN=Cc2ccc(C)o2)c(C)c1	none
Nc1[nH]c(C(=O)c2ccccc2)c(-c2ccc(Cl)cc2Cl)c1C(=O)c1ccc(Br)cc1	none (no result: M1 PAM, CHRM1 agonist, M1 antag)
CCCCOCCOC(=O)C1OC1(C)c1ccccc1 (centres undefined)	none
Cc1c(NC(=O)COC(=O)c2c3c(nc4ccccc24)CCCC3)c(=O)n(-c2ccccc2)n1C	none
C#CC1(NC(=S)Nc2cccc(OC)c2)CCCCC1	none
COc1ccc(S(=O)(=O)Nc2ccc(S(=O)(=O)NCC3CCCO3)cc2)cc1 (centres undefined)	none
CC1=NNC(=O)/C1=C\c1cn(-c2ccccc2)nc1-c1cccs1	M5 ag 24, M1 antag 34
COc1ccc(Nc2ncc(C(=O)N3CCN(Cc4ccccc4)CC3)c3ccccc23)cc1	M1 antag 32.1
Cc1nn(CC(=O)NCCCc2ccccc2)c(=O)c2cccn12	none
COc1ccc(S(=O)(=O)n2c(N)nc3ccccc32)cc1	M5 antag 69, M1 antag 100
COC(=O)[C@@]12C[C@@H](CC(=O)NCCCCc3ccccc3)C(=O)N(Cc3ccco3)C1=CCC(C)(C)C2	none (no result: M1 PAM, CHRM1 agonist, M1 antag)
CCOc1ccc2[nH]c3c(N4CCc5ccccc5C4)ncnc3c2c1	none
